A short description of data set [1]: Selectivity index, ratio of TC50 for MDCK cells to IC50 for Influenza B virus jifang/13/97. The class given is toxicity, cell-based. The conditions noted are these: dog, read-out: Selectivity Index. The method in brief: (§1)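 Selectivity index = TC50 (MDCK, 48 h visual cytotoxicity) / IC50 from the 40 h CPE-inhibition assay for the given strain.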
Data set [2] deals with Influenza A virus. As to the kind of experiment: Antiviral activity against Influenza A virus (A/FM/1/1947(H1N1)) infected in MDCK cells assessed as inhibition of virus-induced cytopathicity after 40 hrs. The class given is functional, organism-based. To be noted: A/Fort Monmouth/1/1947(H1N1). In outline:
(§2)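 CPE reduction in MDCK cells: cells grown 24 h at 37 °C, 5% CO2, then infected and held 2 h at 37 °C before the inoculum was removed. Threefold serial drug dilutions (8 levels from 20 mg/mL DMSO stocks) were added and incubated 40 h at 37 °C. CPE inhibition was scored against cell and virus controls to give IC50. Ribavirin and oseltamivir were the controls.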
On the technique in general: Protection from cytopathic effect is a common read-out in antiviral testing.

The subject of another data set is Influenza B virus. Nature of the data set: Antiviral activity against Influenza B virus jifang/13/97 infected in MDCK cells assessed as inhibition of virus-induced cytopathicity after 40 hrs. The data set is classed as functional, organism-based. To be noted: jifang/13/97, MDCK. The method in brief:
as §2

For data set [3], the system named is Influenza A virus. Nature of the data set: Antiviral activity against Influenza A virus A/hanfang/359/95(H3N2) infected in MDCK cells assessed as inhibition of virus-induced cytopathicity after 40 hrs. The class given is functional, organism-based. The method in brief: as §2
Data set [4] is described as follows: Cytotoxicity against MDCK cells after 48 hrs. The class given is cell-based, Canis lupus familiaris. To be noted: dog, read-out: TC50. The method in brief: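 MDCK cells seeded at 25000 per well and cultured 24 h at 37 °C, 5% CO2. Threefold dilutions were added to the monolayer and culture continued 48 h. Cytopathic changes were recorded by observation, and TC50 was calculated by the Reed & Muench method.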

The nature of data set [5]: Selectivity index, ratio of TC50 for MDCK cells to IC50 for Influenza A virus (A/FM/1/1947(H1N1)). The class given is toxicity, cell-based. To be noted: dog, read-out: Selectivity Index. In outline: as §1

≈ marks a conversion by molar mass, not a printed value.

For the compound `C=C(C(=O)OCc1cn(Cc2ccccc2C)nn1)[C@@H]1CC[C@H](C)[C@@H]2CC(=O)C(C)=C2C1`, in data set [1], the selectivity ratio was determined as 2.55. For the same compound, the IC50 (usually the concentration needed to halve the response being measured) with Influenza A virus [2] was more than 22.2 µg/mL; in the data set with Influenza B virus, 18.8 µg/mL (≈ 43.4 µM); in the data set on Influenza A virus [3], more than 22.2 µg/mL. Further, in data set [4], the CC50 at 48 h came out at 46.2 µg/mL (≈ 107 µM).

For `C=C(C(=O)OCc1cn(Cc2ccc(F)cc2)nn1)[C@@H]1CC[C@H](C)[C@@H]2CC(=O)C(C)=C2C1`, in data set [1], the selectivity ratio stood at 9.1. Besides, the IC50 is more than 22.2 µg/mL in the data set with Influenza A virus [2], 8.98 µg/mL (≈ 20.5 µM) in the data set on Influenza B virus and more than 22.2 µg/mL in the data set with Influenza A virus [3]. For the same compound, the CC50 at 48 h in data set [4] amounted to 66.7 µg/mL (≈ 152 µM).

Regarding `C=C(C(=O)OCc1cn(Cc2ccc(C)cc2)nn1)[C@@H]1CC[C@H](C)[C@@H]2CC(=O)C(C)=C2C1`, the selectivity ratio in data set [1] was not below 4.32. Besides, the values for the IC50 in the data set with Influenza A virus [2], in the data set with Influenza B virus and in the data set on Influenza A virus [3] were more than 22.2 µg/mL, not below 22.2 µg/mL and more than 22.2 µg/mL, respectively. In addition, the CC50 at 48 h in data set [4] stood at 96.2 µg/mL (≈ 222 µM).

For `C=C(C(=O)NCc1cn(Cc2ccc(OC)cc2)nn1)[C@@H]1CC[C@H](C)[C@@H]2CC(=O)C(C)=C2C1`, the results for the selectivity ratio in data set [1] and in data set [5] were 8.25 and 10.5, respectively. For the same compound, the values for the IC50 in the data set on Influenza A virus [2], in the data set with Influenza B virus and in the data set on Influenza A virus [3] were 14 µg/mL (≈ 31.2 µM), 11.8 µg/mL (≈ 26.2 µM) and more than 22.2 µg/mL, respectively. Besides, in data set [4], the CC50 at 48 h was 96.2 µg/mL (≈ 214 µM).

Consider `C=C(C(=O)OCc1cn(Cc2ccccc2)nn1)[C@@H]1CC[C@H](C)[C@@H]2CC(=O)C(C)=C2C1`, for which the selectivity ratio in data set [1] is not below 3.9. Moreover, the results for the IC50 in the data set on Influenza A virus [2], in the data set on Influenza B virus and in the data set on Influenza A virus [3] were more than 7.41 µg/mL, not below 7.41 µg/mL and more than 7.41 µg/mL, respectively. In addition, in data set [4], the CC50 at 48 h came to 28.6 µg/mL (≈ 68.2 µM).

Take `C=C(C(=O)OCc1cn(Cc2cccc(OC)c2)nn1)[C@@H]1CC[C@H](C)[C@@H]2CC(=O)C(C)=C2C1`: the IC50 with Influenza A virus [2], with Influenza B virus and in the data set on Influenza A virus [3] was more than 22.2 µg/mL in each case. Besides, the CC50 at 48 h in data set [4] was determined as 96.2 µg/mL (≈ 214 µM).

With `C=C(C(=O)OCc1cn(Cc2ccc(Cl)c(Cl)c2)nn1)[C@@H]1CC[C@H](C)[C@@H]2CC(=O)C(C)=C2C1`, the IC50 with Influenza A virus [2], in the data set with Influenza B virus and in the data set on Influenza A virus [3] was more than 7.41 µg/mL throughout. Moreover, the CC50 at 48 h in data set [4] turned out to be 22.2 µg/mL (≈ 45.5 µM).

For the compound `C=C(C(=O)NCc1cn(Cc2ccccc2F)nn1)[C@@H]1CC[C@H](C)[C@@H]2CC(=O)C(C)=C2C1`, the IC50 in the data set with Influenza A virus [2], with Influenza B virus and with Influenza A virus [3] was more than 66.7 µg/mL in each case. For the same compound, in data set [4], the CC50 at 48 h amounted to 116 µg/mL (≈ 265 µM).

In the case of `C=C(C(=O)OCc1cn(Cc2cccc(F)c2)nn1)[C@@H]1CC[C@H](C)[C@@H]2CC(=O)C(C)=C2C1`, the selectivity ratio in data set [1] was not below 4.3. Also, the IC50 in the data set on Influenza A virus [2] was more than 22.2 µg/mL; with Influenza B virus it was not below 22.2 µg/mL; with Influenza A virus [3], more than 22.2 µg/mL. The CC50 at 48 h in data set [4] amounted to 96.2 µg/mL (≈ 220 µM).

In the case of `C=C(C(=O)OCc1cn(Cc2ccc(Cl)cc2)nn1)[C@@H]1CC[C@H](C)[C@@H]2CC(=O)C(C)=C2C1`, the selectivity ratio in data set [1] amounted to 5.2. Also, the values for the IC50 with Influenza A virus [2], with Influenza B virus and in the data set with Influenza A virus [3] were more than 22.2 µg/mL, 12.8 µg/mL (≈ 28.3 µM) and more than 22.2 µg/mL, respectively. The CC50 at 48 h in data set [4] was 66.7 µg/mL (≈ 147 µM).

On to `C=C(C(=O)NCc1cn(Cc2cccc(C)c2)nn1)[C@@H]1CC[C@H](C)[C@@H]2CC(=O)C(C)=C2C1`, for which the selectivity ratio in data set [1] was 5.7. The results for the IC50 in the data set on Influenza A virus [2], in the data set on Influenza B virus and in the data set with Influenza A virus [3] were more than 22.2 µg/mL, 11.8 µg/mL (≈ 27.2 µM) and more than 22.2 µg/mL, respectively. In addition, the CC50 at 48 h in data set [4] came to 66.7 µg/mL (≈ 154 µM).

For the compound `C=C(C(=O)NCc1cn(Cc2ccccc2C)nn1)[C@@H]1CC[C@H](C)[C@@H]2CC(=O)C(C)=C2C1`, the selectivity ratio in data set [1] worked out at 4.55. The IC50 in the data set on Influenza A virus [2] is more than 22.2 µg/mL; in the data set on Influenza B virus, 15 µg/mL (≈ 34.7 µM); in the data set on Influenza A virus [3], more than 22.2 µg/mL. For the same compound, in data set [4], the CC50 at 48 h was found to be 66.7 µg/mL (≈ 154 µM).

Take `C=C(C(=O)OCc1cn(Cc2cccc(Cl)c2)nn1)[C@@H]1CC[C@H](C)[C@@H]2CC(=O)C(C)=C2C1`: in data set [1], the selectivity ratio was found to be 2.1. The IC50 is not below 66.7 µg/mL in the data set on Influenza A virus [2], 66.7 µg/mL (≈ 147 µM) in the data set on Influenza B virus and more than 66.7 µg/mL in the data set on Influenza A virus [3]. For the same compound, the CC50 at 48 h in data set [4] was found to be 139 µg/mL (≈ 305 µM).

These data come from ChEMBL document CHEMBL3124823, “1,2,3-Triazole-containing derivatives of rupestonic acid: click-chemical synthesis and antiviral activities against influenza viruses” (Eur J Med Chem, 2014).
